Hits are enriched below; roughly 1.7% of the tested compounds scored in any of these assays.
IDE cell activ: human IDE activators in live cells, primary screen, fluorescence polarization, HEK cells, FAbeta-B substrate. AID 493087, 2011. FAbeta-B cleavage; 0% vehicle, 100% cell-free pure enzyme wells. activation, % at 5.96 µM. actives 0.073% (n = 340,000);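 active means activation above the mean of all tested compounds plus 3 SD, set per screening campaign, cut at about 17% in these data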
Rpn11 inh: Rpn11 (PSMD14) deubiquitinase inhibitors, primary screen, biochemical, fluorescence polarization, uHTS; 26S proteasome non-ATPase regulatory subunit 14 (Homo sapiens), O00487; human 26S proteasome, Ub4-pepOG fluorescence polarization; 20S core pre-blocked with epoxomicin; calls only at 20 µM; actives 0.59% (n = 360,000);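 active means inhibition at 20 µM, scaled to each plate's controls, above about 33%, limit read from the data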
Target sequence (O00487 whole entry, looked up): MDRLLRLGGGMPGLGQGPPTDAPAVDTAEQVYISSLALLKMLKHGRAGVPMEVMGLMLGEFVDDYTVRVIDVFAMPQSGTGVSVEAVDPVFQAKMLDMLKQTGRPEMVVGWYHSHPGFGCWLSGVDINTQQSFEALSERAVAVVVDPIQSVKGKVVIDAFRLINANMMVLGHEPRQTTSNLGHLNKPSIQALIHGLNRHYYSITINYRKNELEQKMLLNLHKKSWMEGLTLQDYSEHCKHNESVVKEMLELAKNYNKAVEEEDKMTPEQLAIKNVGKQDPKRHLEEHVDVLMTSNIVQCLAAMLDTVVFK
CSN deneddyl inh: inhibitors of CSN-mediated cullin deneddylation, primary screen, biochemical, fluorescence polarization, uHTS; AID 651999, 2013; Purified CSN, SCF-Nedd8-OG deneddylation; inhibition, % at 12.5 µM; COP9 signalosome complex subunit 5 (Homo sapiens), Q92905; actives 0.38% (n = 360,000);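 active means pattern-corrected inhibition above about 35%, with an unprinted fluorescence ratio check between 0.5 and 1.5, limit read from the data, passing the limit was not always enough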
Target sequence (Q92905 whole entry, looked up, one chain of several): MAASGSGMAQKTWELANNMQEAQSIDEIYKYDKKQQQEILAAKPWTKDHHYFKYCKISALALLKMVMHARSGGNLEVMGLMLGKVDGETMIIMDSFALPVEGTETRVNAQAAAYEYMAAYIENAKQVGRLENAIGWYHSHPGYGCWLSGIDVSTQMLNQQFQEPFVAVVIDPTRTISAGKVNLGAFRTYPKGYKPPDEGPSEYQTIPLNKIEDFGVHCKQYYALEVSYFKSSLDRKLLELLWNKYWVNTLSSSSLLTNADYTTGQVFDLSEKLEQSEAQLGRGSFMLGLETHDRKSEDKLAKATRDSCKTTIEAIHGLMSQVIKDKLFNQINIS
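Assay system: purified human Csn5 enzyme expressed in HEK293T cells; measure: % inhibition; also added: SCFSkp2-Nedd8OG substrate at 10 nM final; technique: fluorescence polarization; times: reaction 90 min, room temperature; medium: Tris buffer pH 7.5, NaCl, DTT, Tween-20, trehalose, ovalbumin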
TPT1 inhibitor: Candida albicans TPT1 enzyme inhibitors, primary screen, biochemical, fluorescence polarization. tRNA 2'-phosphotransferase TPT1 (Candida albicans SC5314). inhibition, % at 5 µM. actives 0.81% (n = 300,000). recombinant caTPT1, FP RNA substrate dephosphorylation;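 active means inhibition above the mean of all tested compounds plus 3 SD, set per screening campaign, cut at about 24% in these data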
IDE inh: human IDE inhibitors in live cells, primary screen, fluorescence polarization, HEK cells, FAbetaB substrate. inhibition, % at 5.59 µM. AID 434962, 2010. Insulin-degrading enzyme (Homo sapiens), P14735. actives 0.41% (n = 320,000). FAbetaB cleavage;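 active means percent inhibition above the average of all tested compounds plus 3 SD, set per screening campaign, cut at about 16% in these data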;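 further: IDE supplied by intact live HEK cells; FP after avidin binding of uncleaved biotin substrate so inhibition keeps polarization high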
HNF4A DNA FP: change in binding of human HNF4A to DNA, primary screen, biochemical, fluorescence polarization, FITC-DNA | Hepatocyte nuclear factor 4-alpha (Homo sapiens), P41235 | 1 h | activity change, % at 10 µM | actives 0.3% (n = 360,000); in the data active means activity change above about 30%, passing the limit was not always enough
Large screens that a line does not name were inactive; ! = not active in a repeat.

CC(C)CC1=C/C(=C/c2ccc(-c3ccccc3)o2)C(=O)O1	Rpn11 inh active, CSN deneddyl inh 38
CCCNC(=O)CN1CCN(c2cc3ccccc3c(Cl)n2)CC1	CSN deneddyl inh 100.3
COc1cc(-c2cc(-c3ccccc3)nc(SCC(=O)O)c2C#N)cc(OC)c1OC	none
Cn1ccc2c(-c3ccc4c(c3)OCCO4)cc3c(c21)C1CCC3C1 (configuration not stated)	CSN deneddyl inh 117 (no result: IDE cell activ, TPT1 inhibitor, IDE inh)
CC(=O)c1ccc(NC(=O)c2cccs2)cc1	none
Cn1c(CCc2ccc(N)cc2)nc2ccccc21	none
CCOC(=O)c1cccc(N/C=C/C(=O)c2ccc(OC)c(OC)c2)c1	CSN deneddyl inh 92.2
c1csc(-c2ccn[nH]2)c1	none
O=C(c1ccccc1)n1c(=S)nc2ccccn21	none
CCCCCCCC[n+]1cccc(C(=O)N(CC)CC)c1	none
COc1ccc(Nc2nc(-c3cccnc3)cs2)c(OC)c1	none (no result: TPT1 inhibitor, IDE inh)
Cc1nc(N2CCOCC2)nc(N2CCCCC2)c1[N+](=O)[O-]	none
O=C(CSc1nnc2scc(-c3ccccc3)n12)Nc1nsc(-c2ccccc2)n1	none
CSC1=NSC2=NC(=O)/C(=C\c3cccs3)C(=N)N12	none
Cc1ccc(-n2c(N)c(-c3nc4ccccc4n3C)sc2=S)cc1	none
O=C(COC(=O)c1ccc(Br)o1)Nc1ccc(F)cc1[N+](=O)[O-]	none (no result: TPT1 inhibitor)
CCCC12CN3CC(C)(CN(C1)C31C(=O)Nc3ccc(C)cc31)C2=O (configuration not stated)	none
CCOC(=O)C1CCN(c2cc(=O)n(C3CCCCC3)c(=O)[nH]2)CC1	HNF4A DNA FP 39.9
Cn1cccc1/C=C1/SC(=O)N(CC(=O)N2CCCC2)C1=O	none
COC(=O)C1CC(Cl)CN1c1ncc(C(F)(F)F)cc1Cl (configuration not stated)	none
OC[C@@H]1CN(Cc2ccccc2)C[C@H](n2cnc3c(N4CCN(c5ccccc5)CC4)ncnc32)O1	none (no result: IDE cell activ, TPT1 inhibitor, IDE inh)
CCCCOc1ncnc2c1[nH]c1ccc(OCC)cc12	none
C#CCOCCOCCOCCNc1nc(N2CCN(C(=O)CCCCCCCCCCNC(=O)Cn3cc(CCCCCN)nn3)CC2)nc(N2CCN(C(=O)CCCCCCCCCCNC(=O)[C@@H]([C@H](C)O)n3cc(C)nn3)CC2)n1	IDE cell activ 25
Cn1c(=O)c(NCCO)c2c3c(cccc31)C(=O)c1ccccc1-2	IDE cell activ 53.7
CN1CCCN(S(=O)(=O)c2ccccc2)c2nc3ccccc3nc21	none (no result: TPT1 inhibitor, IDE inh)
COc1ccc(-n2nc(C(=O)Nc3ccc(OC)c(OC)c3)c3c4ccccc4n(C)c3c2=O)cc1	CSN deneddyl inh 48.0
CCN1C(c2ccccc2)=C(c2ccccc2)S/C1=C\C=C1/SC(=S)N(C)C1=O	none
Cc1cc(C)c(S(=O)(=O)/N=C2/C=C(SCC(=O)O)C(=O)c3ccccc32)cc1C	HNF4A DNA FP 37.6 (no result: TPT1 inhibitor, IDE inh)
COc1c(/C=C2\SC(=Nc3ccccc3Cl)NC2=O)cccc1[N+](=O)[O-]	none
Cc1ccc(NC(=O)c2cc(-c3ccco3)nc3ccccc23)cc1S(=O)(=O)N1CCOCC1	CSN deneddyl inh 37.4
O=C(NC1CCN(C(=S)NCc2ccco2)CC1)NC12CC3CC(CC(C3)C1)C2	HNF4A DNA FP 43.5
Cc1oc(-c2ccc(F)cc2)cc1-c1nn2c(-c3ccoc3C)nnc2s1	CSN deneddyl inh 39.2 (not shown: Rpn11 inh)
COc1cc(/C=C(\NC(C)=O)C(=O)Nc2cccc(O)c2)ccc1OC(C)=O	HNF4A DNA FP 37
Cc1ccc(-c2ccccc2NC(=O)CCl)o1	none
CN(C)CCCN(C(=O)/C=C/c1cccs1)c1nc2ccc(F)cc2s1	none
CCC(=O)N1CCc2cc(S(=O)(=O)Nc3ccc4c(c3)OCCO4)ccc21	none
COc1cc(/C=C/C(=O)/C=C(O)/C=C/c2ccc(O)c(OC)c2)ccc1O	HNF4A DNA FP 116.8 (not shown: Rpn11 inh, TPT1 inhibitor)
COc1cc2c(C#CCCCO)c(-c3ccc(C#N)cc3)oc(=O)c2cc1OC	none (no result: TPT1 inhibitor)
CCOC(=O)CC1C(=O)NCCN1C(=O)c1ccc(C)cc1 (configuration not stated)	none
CN(C)CCNc1cccc2sc3ccc(O)cc3c(=O)c12	none (no result: IDE cell activ, TPT1 inhibitor, IDE inh)
COc1ccc(N2C(=O)[C@@H]3[C@H](C2=O)[C@H](C(C)=O)N2c4ccccc4C=C[C@@H]32)cc1	none
O=C(NC(=S)Nn1cnnc1)c1ccccc1Br	none
N=c1c2c(n(Cc3ccc(Cl)cc3)c3c1CCC3)CCC2	HNF4A DNA FP 42
COc1cc2c(cc1OC)CN(c1nc(-c3cccnc3)nc3ccccc13)CC2	CSN deneddyl inh 37.1
Cc1ccc(Nc2nc(N)nc(CSc3nnnn3-c3ccccc3)n2)cc1	CSN deneddyl inh 40.5
Cc1ccn2c(NC3CCCCC3)c(-c3ccc(SC4CCCCC4)cc3)nc2c1	HNF4A DNA FP 54.2 (no result: IDE cell activ, Rpn11 inh, TPT1 inhibitor, IDE inh)
CCN(CC(=O)Nc1ccccc1C(F)(F)F)C(=O)COc1cccc2c1OC(C)(C)C2	none
COc1ccc(C2C(C(=O)c3ccccc3)N3c4ccccc4C=CC3C2[N+](=O)[O-])cc1 (configuration not stated)	CSN deneddyl inh 36.7 (not shown: Rpn11 inh, TPT1 inhibitor, IDE inh)
CC(OC(=O)c1ccc(Cl)nc1)C(=O)NC1(C#N)CCCCC1 (configuration not stated)	IDE cell activ 17.9
CN(/N=C/c1ccncc1)c1cnn(-c2ccc(F)c(Cl)c2)c(=O)c1Cl	CSN deneddyl inh 44
CC1CCCCC12NC(=O)N(CC(=O)N1CCc3ccccc31)C2=O (configuration not stated)	none (no result: TPT1 inhibitor)
NS(=O)(=O)c1ccc(-c2ccc(C=C3C(=O)c4ccccc4C3=O)o2)cc1	none
O=c1[nH]c2ccccc2nc1/C=C/c1ccc(O)cc1	HNF4A DNA FP 36 (not shown: Rpn11 inh, TPT1 inhibitor, IDE inh)
COc1ccc(CNC(=O)C(=O)NC2CC(C)(C)NC(C)(C)C2)cc1	HNF4A DNA FP 138.2
CCCCCCCCCCCCCCCC[n+]1cccc(C(=O)N(CC)CC)c1	Rpn11 inh active!
CN(Cc1ccccc1)C(=O)c1cc(S(=O)(=O)N2CCOCC2)cn1C	none
Nc1ccc(-c2cnc(N)c(C(=O)c3cccnc3)n2)cn1	none (no result: TPT1 inhibitor, IDE inh)
COc1ccc(/C(C#N)=C/c2ccccn2)cc1	none
COc1ccc(-c2n[nH]c(=S)n2-c2ccc(C)cc2C)cc1	HNF4A DNA FP 36.4
S=C(Nc1ccc(Cl)cc1)N1CCOCC1	CSN deneddyl inh 42.1
Cc1cc(Oc2ccc(C#N)cc2)nc(N2CCOCC2)n1	IDE cell activ 27.9
CCOc1ccc(-c2csc(NNC3=NCCCCC3)n2)cc1	none
